Among the data in ChEMBL document CHEMBL1127446, “Structure-activity relationships of 1,2,4-triazolo[1,5-a] quinoxalines and their 1-deaza analogues imidazo[1,2-a]quinoxalines at the benzodiazepine receptor” (J Med Chem, 1994) are Ki, Ratio and inhibition values, retold here.

For test [1], the target named is GABA-A receptor; anion channel. Description: Binding affinity to BZR receptor on bovine cerebral cortex by [3H]flunitrazepam displacement. The format is tissue-based. A digest of the protocol: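 Compounds first screened at 10 μM, then IC50 from log-probit plots and Ki derived from it. Ki given as mean ± SEM of four determinations.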
Test [2] concerns the target T1, GABA-A receptor; anion channel (Bos taurus) (UniProt P10063+P08220+P20237+P08219+P10064+P22300). The test can be described thus: GABA ratio is measured by IC50 (compound)/IC50 (compound at 10 uM GABA. The format is protein-complex assay. A digest of the protocol: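 [³H]flunitrazepam (0.2 nM) displacement in bovine brain membranes; IC50 from log-probit plots, measured without and with 10 μM GABA. Ratio = IC50 without GABA / IC50 with GABA, from five independent experiments; compounds dissolved in DMSO.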

The target in test [3] is T1, GABA-A receptor; anion channel (Bos taurus). Description: Binding affinity to BZR receptor of bovine cerebral cortex by [3H]flunitrazepam displacement at 10 uM. The format is tissue-based. A digest of the protocol: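 Percent inhibition of specific binding measured with test compound at 10 μM, dissolved in DMSO.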

Usually Ki stands for the equilibrium dissociation constant of an inhibitor or competing ligand from its target. Higher therefore signals weaker binding. The compound `Oc1nc2ccccc2n2nc(-c3cccs3)nc12` displayed a Ki in test [1] of 21.8 nM. The Ratio in test [2] was determined as 0.92.

In test [1], `O=c1[nH]c2ccc(Cl)cc2n2nc(-c3cccs3)nc12` returned a Ki of 17.4 nM.

On to `Oc1nc2ccc(Cl)cc2n2nc(-c3ccoc3)nc12`, for which, in test [1], the Ki came out at 9.8 nM. Besides, the Ratio in test [2] turned out to be 0.84.

For the compound `Oc1nc2ccc(Cl)cc2n2nc(-c3ccco3)nc12`, in test [1], the Ki came out at 14.5 nM. Also, the Ratio in test [2] is 0.67.

Compound `O=c1[nH]c2ccc(Cl)cc2n2nc(-c3ccsc3)nc12` came in with a Ki in test [1] of 15.9 nM.

In test [1], `COc1ccc(-c2nc3c(=O)[nH]c4ccc(Cl)cc4n3n2)cc1` showed a Ki of 5.4 nM. Compared with the last compound, the Ki is about 2.9-fold lower.

Consider `COc1ccc(-c2nc3c(O)nc4ccc(Cl)cc4n3n2)cc1`, for which the Ratio in test [2] came to 1.03.

On to `Oc1nc2ccc(Cl)cc2n2nc(-c3cccs3)nc12`, for which the Ratio in test [2] was determined as 1.09.

In test [1], `Oc1nc2ccccc2n2nc(-c3ccccc3F)nc12` gave a Ki of 8.9 nM. Further, in test [2], the Ratio came out at 1.04.

`Oc1ccc(-c2nc3c(O)nc4ccc(Cl)cc4n3n2)cc1` yielded an inhibition constant (Ki) in test [1] of 29.8 nM. Also, the Ratio in test [2] amounted to 0.88.

`Oc1nc2ccccc2n2cc(-c3ccccc3)nc12` registered a Ki in test [1] of 42.3 nM. The Ratio in test [2] was determined as 1.36.

Turning to `Oc1nc2ccc(Cl)cc2n2nc(-c3ccccc3F)nc12`, the Ki in test [1] came out at 2.9 nM. For the same compound, in test [2], the Ratio was 0.77.

In the case of `Oc1nc2ccccc2n2nc(-c3ccco3)nc12`, in test [1], the inhibition constant (Ki) was found to be 71.2 nM. Besides, the Ratio in test [2] was 1.05.

The compound `COc1ccc(-c2cn3c(n2)c(O)nc2ccccc23)cc1` registered a Ki in test [1] of 56.4 nM. Further, the Ratio in test [2] turned out to be 1.21.

On to `COc1ccc(-c2nc3c(O)nc4ccccc4n3n2)cc1`, for which the Ki in test [1] came out at 87.8 nM. Also, the Ratio in test [2] is 1.04.

In the case of `Oc1nc2ccc(Cl)cc2n2nc(-c3ccsc3)nc12`, in test [2], the Ratio came to 0.8.

In test [1], `Oc1nc2ccc(Cl)cc2n2nc(-c3cccc(F)c3)nc12` had an inhibition constant (Ki) of 32.8 nM. The Ratio in test [2] was found to be 0.82.

For orientation: inhibition means how much of the control response was suppressed. Lower therefore signals a weak effect. In turn, `Cn1c(=O)c2nc(-c3ccccc3)cn2c2ccccc21` returned an inhibition in test [3] of 2%.

`Oc1ccc(-c2nc3c(O)nc4ccccc4n3n2)cc1` had a Ki in test [1] of 67.5 nM. In addition, in test [2], the Ratio is 0.9.

Regarding `Oc1nc2ccccc2n2cc(-c3cccs3)nc12`, the affinity in test [1], expressed as Ki, was 15.9 nM. The Ratio in test [2] stood at 1.13.

`Oc1nc2ccc(Br)cc2n2nc(-c3ccco3)nc12` registered a Ki in test [1] of 13.2 nM. For the same compound, the Ratio in test [2] was determined as 0.77.
